Test results reported in ChEMBL document CHEMBL4024778, “From Experiments to a Fast Easy-to-Use Computational Methodology to Predict Human Aldehyde Oxidase Selectivity and Metabolic Reactions” (J Med Chem, 2018).
Values belong to the molecule of their own block, whether it stands above or below them.

Tests used:
[1] = tested on: Liver; test: Drug metabolism in human liver microsomes assessed as formation of 2-(pyrrolidin-1-yl)aniline after 60 mins; type: ADME, microsome; details: 1 h
[2] = tested on: Liver; test: Drug metabolism in human liver cytosol assessed as formation of 2-(pyrrolidin-1-yl)aniline at 10 uM after 60 mins by LC-MS/MS analysis; type: ADME, tissue-based; details: 1 h
In short: (§1)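 Pooled human liver cytosol incubated with 10 μM substrate at pH 7.4 and 37 °C with 1 mM MgCl2·6H2O. Reactions stopped at 0 and 60 min with ice-cold acetonitrile containing 0.6 μM labetalol as internal standard, alongside a compound-free blank. Protein removed by centrifugation. Supernatant analysed by LC-MS/MS on a QTOF with electrospray ionization, using one of three reversed-phase gradient methods.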

[3] = tested on: Liver; test: Drug metabolism in human liver microsomes after 60 mins; type: ADME, microsome; details: 1 h
[4] = tested on: Liver; test: Drug level in human liver cytosol treated with N1-(pyrimidin-2-yl)-N2-(quinoxalin-2-yl)ethane-1,2-diamine at 10 uM after 60 mins by LC-MS/MS analysis; type: ADME, tissue-based; details: 1 h; in short: as §1
[5] = molecular target: T1, Cytochrome P450 3A4 (Homo sapiens, UniProt P08684); test: Drug level treated with N1-(Naphthalen-2-yl)-N2-(pyrimidin-2-yl)ethane-1,2-diamine assessed as CYP3A4 (unknown origin)-mediated metabolite formation after 60 mins; type: ADME; details: 1 h
[6] = tested on: Liver; test: Drug level in human liver microsomes treated with N1-(Naphthalen-2-yl)-N2-(pyrimidin-2-yl)ethane-1,2-diamine after 60 mins by LC-MS/MS analysis; type: ADME, microsome; details: 1 h
[7] = molecular target: T1, Cytochrome P450 3A4; test: Drug metabolism assessed as CYP3A4 (unknown origin)-mediated formation of 2-(pyrimidin-2-ylamino)ethanol after 60 mins; type: ADME; details: 1 h
[8] = tested on: Liver; test: Drug metabolism in human liver microsomes assessed as formation of 2-(pyrimidin-2-ylamino)ethanol after 60 mins; type: ADME, microsome; details: 1 h
[9] = tested on: Liver; test: Drug level in human liver microsomes treated with N-((1H-Indol-2-yl)methyl)-2-(pyrrolidin-1-yl)aniline after 60 mins; type: ADME, microsome
[10] = tested on: Liver; test: Drug level in human liver cytosol treated with N-(2-(Pyrrolidin-1-yl)phenyl)-1H-indole-2-carboxamide at 10 uM after 60 mins by LC-MS/MS analysis; type: ADME, tissue-based; in short: as §1
[11] = tested on: Liver; test: Drug metabolism in human liver cytosol assessed as formation of 3-(2-(pyrimidin-2-ylamino)ethylamino)quinoxalin-2(1H)-one at 10 uM after 60 mins by LC-MS/MS analysis; type: ADME, tissue-based; in short: as §1

T1 sequence (P08684 whole entry): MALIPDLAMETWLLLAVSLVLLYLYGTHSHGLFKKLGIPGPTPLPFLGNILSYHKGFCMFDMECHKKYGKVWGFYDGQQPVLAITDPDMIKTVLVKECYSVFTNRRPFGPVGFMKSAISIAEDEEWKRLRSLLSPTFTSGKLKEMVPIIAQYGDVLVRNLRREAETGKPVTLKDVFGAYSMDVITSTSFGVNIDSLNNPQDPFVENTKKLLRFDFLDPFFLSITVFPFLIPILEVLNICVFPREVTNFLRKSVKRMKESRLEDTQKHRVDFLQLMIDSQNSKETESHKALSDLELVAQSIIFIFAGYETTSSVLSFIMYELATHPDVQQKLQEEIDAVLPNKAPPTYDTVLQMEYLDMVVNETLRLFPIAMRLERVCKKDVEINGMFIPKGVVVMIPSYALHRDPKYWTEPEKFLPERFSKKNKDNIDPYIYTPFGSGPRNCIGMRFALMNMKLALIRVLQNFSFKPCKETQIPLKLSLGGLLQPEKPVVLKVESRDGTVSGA

Compound: O=C(Nc1ccccc1N1CCCC1)c1cc2ccccc2[nH]1
Drug metabolism [2]: Metabolite_Detected | Drug metabolism [3]: Metabolite_Notdetected

Compound: OCCNc1ncccn1
Drug metabolism [5]: Metabolite_Detected | Drug metabolism [6]: Metabolite_Detected

Compound: c1cnc(NCCNc2ccc3ccccc3c2)nc1
Drug metabolism [7]: Metabolite_Detected | Drug metabolism [8]: Metabolite_Detected

Compound: Nc1ccccc1N1CCCC1
Drug metabolism [9]: Metabolite_Detected | Drug metabolism [10]: Metabolite_Detected

Second part, the molecule after the results:

Drug metabolism [1]: Metabolite_Detected
Compound: c1ccc(N2CCCC2)c(NCc2cc3ccccc3[nH]2)c1

Drug metabolism [4]: Metabolite_Detected
Compound: O=c1[nH]c2ccccc2nc1NCCNc1ncccn1

Drug metabolism [11]: Metabolite_Detected | Drug metabolism [3]: Metabolite_Notdetected
Compound: c1cnc(NCCNc2cnc3ccccc3n2)nc1
